Laboratory results from PubChem BioAssay AID588826 (Broad Institute, 2011).
“And” between values parts separate entries of the source, which are not always exact repeats. Equal entries are not always repeated. The source made the active and inactive calls.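 Rule for the calls: active = compounds cutting cell viability whose fitted half-maximal concentration is at most twice the top tested dose; inconclusive = flat loss between 30% and 70%, or poor curve fit; inactive = opposite effect, flat within 30%, or weaker potency.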

Test system: ldlA[mSR-BI] CHO cells viability, CellTiter-Glo ATP, 24 h
Experiment: cytotoxicity in ldlA[mSR-BI] CHO cells, dose response, cytotoxicity control for SR-BI HDL uptake inhibitor project, cell-based, CellTiter-Glo luminescence, 24 h, dry powder, set 3 (AID 588826)
Conditions: not given
Procedure, shortened: (§1)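 system = ldlA cells expressing mouse scavenger receptor SR-BI | schedule = 24 h compound exposure at 37 °C, read 10 min after reagent | buffer or medium = Ham's F12 growth medium with 10% FCS | measure = cell viability IC50 | technique = CellTiter-Glo luminescence measuring cellular ATP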

**Q.** For `Cc1ccc2oc(-c3cccc(NC(=O)c4cc(-n5cnnc5)ccc4Cl)c3)nc2c1`, which IC50 is on record?
**A.** 39.9 µM

**Q.** With `CCOc1ccccc1/C=C/c1onc(C)c1S(=O)(=O)N1CCC(C(=O)NC(C)(C)C)CC1` as the molecule, how does the IC50 read?
**A.** 33.8 µM

**Q.** With `CCCCCCC1CCC/C1=N\NC(N)=S` (stereo not given) as the molecule, how does the IC50 read?
**A.** 4.46 µM

**Q.** Which IC50 does the source give for `COc1c(NC(=O)C(=O)c2ccc(OCCN3CCOCC3)c3ccccc23)cc(C(C)(C)C)cc1NS(C)(=O)=O` here?
**A.** 17.8 µM

**Q.** Which IC50 does the source give for `C[C@H]1CN([C@@H](C)CO)C(=O)c2cccc(NC(=O)Nc3ccccc3)c2O[C@@H]1CN(C)Cc1ccc(Cl)c(Cl)c1` here?
**A.** 16.1 µM

**Q.** With `CC(C(=O)NC1CCCC1)N(C(=O)Cn1nnc(-c2ccc(Cl)cc2)n1)C1CCCCC1` (stereo not given) as the molecule, how does the IC50 read?
**A.** 53 µM

Test system: not listed separately
Experiment: as above
Conditions: ldlA[mSR-BI] CHO cells viability, CellTiter-Glo ATP, 24 h; at 11 µM (top of the series)
Procedure, shortened: as §1

**Q.** Which activity change, negative = cytotoxicity does the source give for `CC(C)NC(=O)Nc1cccc2c1O[C@H](CN(C)Cc1ccc(Cl)c(Cl)c1)[C@@H](C)CN([C@@H](C)CO)C2=O` here?
**A.** 6.58% (inactive)

Same assay, conditions: ldlA[mSR-BI] CHO cells viability, CellTiter-Glo ATP, 24 h; at 30 µM (top of the series)

**Q.** Which activity change, negative = cytotoxicity does the source give for `C[C@@H]1CN([C@@H](C)CO)C(=O)Cc2cc(NC(=O)Nc3ccc(C(F)(F)F)cc3)ccc2O[C@@H]1CN(C)S(=O)(=O)c1ccc(Cl)cc1` here?
**A.** -40.4% (inactive)

Same assay, conditions: ldlA[mSR-BI] CHO cells viability, CellTiter-Glo ATP, 24 h; at 35 µM (top of the series)

**Q.** For `O=C(CN(C(=O)Cn1nnc(-c2ccc3c(c2)OCO3)n1)C1CCCCC1)NC1CCCC1`, which activity change, negative = cytotoxicity is on record?
**A.** -3.34% (inactive)

**Q.** Which activity change, negative = cytotoxicity does the source give for `COc1ccc(-c2nnn(CC(=O)N(CC3CCCCC3)C(C)C(=O)NC3CCCC3)n2)cc1OC` (stereo not given) here?
**A.** 3.32% (inactive)

**Q.** Which activity change, negative = cytotoxicity does the source give for `COc1ccc(-c2cc(CC(=O)N(C3CCCCC3)C(C)C(=O)NC3CCCC3)no2)cc1OC` (stereo not given) here?
**A.** 3.77% (inactive)

**Q.** For `CCNC(=O)N1CCc2cc(-c3csc(NC(=O)c4cc(OC)cc(OC)c4)n3)ccc21`, which activity change, negative = cytotoxicity is on record?
**A.** -8.64% (inactive)

**Q.** For `C[C@H](C(=O)NC1CCCC1)N(C(=O)Cn1nnc(-c2ccc3c(c2)OCO3)n1)C1CCCCC1`, which activity change, negative = cytotoxicity is on record?
**A.** -10.6% (inactive)

**Q.** With `CCC(=O)N1CCc2cc(-c3csc(NC(=O)c4cccc(OC)c4)n3)ccc21` as the molecule, how does the activity change, negative = cytotoxicity read?
**A.** 3.32% (inactive)

**Q.** Which activity change, negative = cytotoxicity does the source give for `COc1ccc(-c2nnn(CC(=O)N(C3CCN(C)CC3)C(C)C(=O)NC3CCCC3)n2)cc1OC` (stereo not given) here?
**A.** 9.25% (inactive)

**Q.** Which activity change, negative = cytotoxicity does the source give for `COc1ccc(-c2nnn(CC(=O)N(C3CCCC3)C(C)C(=O)NC3CCCC3)n2)cc1OC` (stereo not given) here?
**A.** -0.791% (inactive)

**Q.** For `COCC(=O)N1CCc2cc(-c3csc(NC(=O)c4cc(OC)cc(OC)c4)n3)ccc21`, which activity change, negative = cytotoxicity is on record?
**A.** 4.05% (inactive)

**Q.** With `C[C@@H]1CN([C@H](C)CO)C(=O)c2cc(NC(=O)Cc3cn(C)c4ccccc34)ccc2O[C@H]1CN(C)S(=O)(=O)c1ccc(Cl)cc1` as the molecule, how does the activity change, negative = cytotoxicity read?
**A.** 4.93% (inactive) and -3.5% (inactive) and 6.65% (inactive)

**Q.** For `COc1cc(OC)cc(C(=O)Nc2nc(-c3ccc4c(c3)CCN4C(=O)OC(C)(C)C)cs2)c1`, which activity change, negative = cytotoxicity is on record?
**A.** 5.45% (inactive)

**Q.** Which activity change, negative = cytotoxicity does the source give for `COc1cc(OC)cc(C(=O)Nc2nc(-c3ccc4c(c3)CCN4C(=O)CN(C)C)cs2)c1` here?
**A.** -10.2% (inactive)

**Q.** With `COc1ccc(-c2nnn(CC(=O)N(C3CCCCC3)C(C(=O)NC3CCCC3)C(C)C)n2)cc1OC` (stereo not given) as the molecule, how does the activity change, negative = cytotoxicity read?
**A.** -15.8% (inactive)

**Q.** Which activity change, negative = cytotoxicity does the source give for `CCC(=O)N1CCc2cc(-c3csc(NC(=O)c4ccc(F)c(OC)c4)n3)ccc21` here?
**A.** -12.3% (inactive)

**Q.** With `CCC(=O)N1CCc2cc(-c3csc(NC(=O)c4ccco4)n3)ccc21` as the molecule, how does the activity change, negative = cytotoxicity read?
**A.** -2.4% (inactive)

**Q.** For `CC1CCC/C=C/C2CC(O)CC2C(O)/C=C\C(=O)O1` (stereo not given), which activity change, negative = cytotoxicity is on record?
**A.** -9.81% (inactive)

**Q.** For `CC(C(=O)NC1CCCC1)N(C(=O)Cn1nnc(-c2ccccc2)n1)C1CCCCC1` (stereo not given), which activity change, negative = cytotoxicity is on record?
**A.** 4.27% (inactive)

**Q.** With `COc1ccc(-c2nnn(CC(=O)N(C3CCCCC3)C(C)C(=O)NC3CCCC3)n2)cc1OC` (stereo not given) as the molecule, how does the activity change, negative = cytotoxicity read?
**A.** 37.1% (inactive)

**Q.** With `CCC(=O)N1CCc2cc(-c3csc(NC(=O)c4cccc(C#N)c4)n3)ccc21` as the molecule, how does the activity change, negative = cytotoxicity read?
**A.** -0.356% (inactive)

**Q.** For `CCOC(=O)N1CCC(NC(=O)c2ccc3c(c2)N(Cc2ccc(F)cc2)CCS3)CC1`, which activity change, negative = cytotoxicity is on record?
**A.** -13.6% (inactive)

**Q.** Which activity change, negative = cytotoxicity does the source give for `CCC(=O)N1CCc2cc(-c3csc(NC(=O)c4ccc5c(c4)OCO5)n3)ccc21` here?
**A.** 1.94% (inactive)

**Q.** With `C[C@@H]1CN([C@H](C)CO)C(=O)c2cc(NC(=O)Cc3cn(C)c4ccccc34)ccc2O[C@H]1CN(C)S(=O)(=O)c1ccc(F)cc1` as the molecule, how does the activity change, negative = cytotoxicity read?
**A.** -4.67% (inactive)

**Q.** Which activity change, negative = cytotoxicity does the source give for `CC(=O)N1CCc2cc(-c3nc(NC(=O)c4cccc(OC(F)(F)F)c4)sc3C)ccc21` here?
**A.** 1.36% (inactive)

**Q.** Which activity change, negative = cytotoxicity does the source give for `CCC(=O)N1CCc2cc(-c3csc(NC(=O)c4ccc(Cl)s4)n3)ccc21` here?
**A.** -1.8% (inactive)

**Q.** Which activity change, negative = cytotoxicity does the source give for `CCC(=O)N1CC(C)(C)c2cc(-c3csc(NC(=O)c4cc(OC)cc(OC)c4)n3)ccc21` here?
**A.** -3.5% (inactive)

**Q.** With `CC(C)(Sc1cc(C(C)(C)C)c(O)c(C(C)(C)C)c1)Sc1cc(C(C)(C)C)c(O)c(C(C)(C)C)c1` as the molecule, how does the activity change, negative = cytotoxicity read?
**A.** -1.63% (inactive)

Same assay, conditions: ldlA[mSR-BI] CHO cells viability, CellTiter-Glo ATP, 24 h; at 68 µM (top of the series)

**Q.** For `CCOc1ccc(NC(=O)CN2CCN(CC(=O)Nc3cc(OC)cc(OC)c3)CC2)cc1`, which activity change, negative = cytotoxicity is on record?
**A.** -0.275% (inactive)
